Bioassay records deposited in PubChem BioAssay by The Scripps Research Institute Molecular Screening Center.
This is a sample that favours compounds with a hit; in the whole collection about 3.7% have one here.
TAAR1 ag – human TAAR1 agonists, primary screen, Fluo-8 calcium fluorescence, CHO RD-HGA16 cells. Trace amine-associated receptor 1 (Homo sapiens), Q96RJ0. vehicle wells 0%, saturating PEA agonist 100%. activation, % at 3 µM. AID 624467, 2012. actives 0.99% (n = 360,000);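 active means activation above the mean activation of all test compounds in the run plus 3 SD, cut at about 38% in these data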
Target sequence (Q96RJ0 whole entry, looked up): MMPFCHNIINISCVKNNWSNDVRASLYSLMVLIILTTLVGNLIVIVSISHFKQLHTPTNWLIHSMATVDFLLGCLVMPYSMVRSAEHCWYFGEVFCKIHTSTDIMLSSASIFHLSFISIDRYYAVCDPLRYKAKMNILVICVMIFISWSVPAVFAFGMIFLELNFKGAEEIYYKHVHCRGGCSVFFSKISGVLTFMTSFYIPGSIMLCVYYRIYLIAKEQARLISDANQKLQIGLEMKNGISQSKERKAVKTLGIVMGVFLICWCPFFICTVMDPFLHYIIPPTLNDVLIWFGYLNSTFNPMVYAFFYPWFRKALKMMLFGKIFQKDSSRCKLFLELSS
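Test system: RD-HGA16 (CHO) cells co-expressing Gα16 and hTAAR1; dosing: one-point dosing at 3 µM (nominal); timing: 17-24 h seeding, 75 min 37 °C dye, 30 min RT; signal: kinetic Fluo-8 calcium fluorescence; read-out basis: % activation relative to PEA EC100 response; controls: DMSO and PEA EC100; replicates: n 1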
rCAG binder – binders of r(CAG) RNA repeats, primary screen, biochemical, fluorescence | inhibition, % at 3 µM | actives 1.3% (n = 370,000) | r(CAG) RNA repeat, TO-PRO-1 dye displacement fluorescence;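 active means inhibition above the plate cutoff, the mean of all test compounds on that plate plus 3 SD, cut at about 35% in these data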;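 further: 0% = DMSO alone and 100% = 100 µM mitoxantrone as full dye displacement; higher means more dye released from RNA so lower well fluorescence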
core dimer inh – inhibitors of HCV core protein dimerization, primary screen, biochemical, TR-FRET, high-throughput. TR-FRET GST/Flag-core106 dimerization, 1536-well. inhibition, % at 5 µM. actives 0.33% (n = 300,000);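 active means inhibition above the mean of all tested compounds plus 3 SD, set per screening campaign, cut at about 45% in these data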
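assay system = GST-tagged and Flag-tagged HCV core protein residues 1-106 | controls = unlabelled core106 and no-GST-core106 wells | incubation = compound-protein-antibody incubation 4 h at 22.5 °C | probe or stimulus = Eu donor and XL665 acceptor anti-tag antibodies | read-out = % inhibition based on acceptor/donor emission ratio | signal = TR-FRET 671 and 617 nm emission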
TAAR1 antag – human TAAR1 antagonists, primary screen, Fluo-8 calcium fluorescence, CHO RD-HGA16 cells; AID 624466, 2012; actives 1.5% (n = 360,000); inhibition, % at 3 µM; antagonist; Trace amine-associated receptor 1 (Homo sapiens), Q96RJ0;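 active means inhibition above a per-plate cutoff, the mean inhibition of test compounds on that plate plus 3 SD, cut at about 49% in these data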;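 further: 0% = DMSO plus EC80 beta-PEA response and 100% = DMSO alone without agonist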
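Assay system: RD-HGA16 CHO cells with stable hTAAR1 and Gα16 / Reagent: EC80 β-phenethylamine stimulus / Doses: 3 µM, single point / Timing: dye loading 75 min at 37 °C, then 30 min room temperature / Measured by: Fluo-8 intracellular calcium dye fluorescence, real-time kinetic reads / Controls: vehicle wells and EC80 agonist wells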
NS3 helicase inh – inhibitors of HCV NS3 helicase, primary screen, biochemical, Cy5 molecular beacon fluorescence; NS3 helicase DNA unwinding; actives 0.56% (n = 290,000); inhibition, % at 10.9 µM;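 active means inhibition above the mean of all tested compounds plus 3 SD, set per campaign, cut at about 35% in these data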;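 further: 0% = DMSO wells and 100% = thioflavine S control wells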
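System: Hepatitis C virus NS3 helicase domain fragment enzyme | Reagent: Annealed dual-labelled DNA beacon duplex, ATP-started | Compound dosing: 10.9 µM single point, 0.8% DMSO | Incubation: 1 h reaction at 25 °C, ATP-initiated | Technique: Cy5 fluorescence | Evaluation: Percent inhibition from t60/t0 fluorescence ratio | Benchmarks: Low DMSO, high thioflavine S at 110 µM | Replication: Singlicate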
rCAG bind conf – small molecules binding CAG repeat RNA – biochemical, fluorescence, confirmation. shares compounds with rCAG binder. r(CAG) RNA repeat, TO-PRO-1 dye displacement fluorescence. actives 70% (n = 4,300). inhibition, % at 3 µM;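 active means inhibition above a per-plate cutoff, the mean inhibition of sample wells plus 3 SD, cut at about 35% in these data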;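 further: loss of TO-PRO-1 fluorescence as compound displaces dye from 1x1 AA loop RNA; 0% = DMSO only wells and 100% = 100 µM mitoxantrone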
DNA CAG counter – displacement of TO-PRO-1 from CAG DNA duplex, counter-screen for rCAG RNA repeat binder project, biochemical, fluorescence, TO-PRO-1 dye, d(CAG) DNA oligo; shares compounds with rCAG binder; d(CAG) DNA oligo TO-PRO-1 dye displacement; inhibition, % at 3 µM; actives 94% (n = 4,300); AID 652068, 2013;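 active means inhibition above its plate's cutoff, the mean test-well inhibition plus 3 SD, cut at about 4.8% in these data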;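 further: 0% = DNA dye mix with DMSO and 100% = 100 µM mitoxantrone; hits displace the dye from DNA and so lower well fluorescence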
An asterisk follows results filed as active; / = no result shown.

SMILES	TAAR1 ag	rCAG binder	core dimer inh	TAAR1 antag	NS3 helicase inh	rCAG bind conf	DNA CAG counter
CC1CCc2c(sc(NC(=O)/C=C/c3cccs3)c2C(=O)O)C1 (stereo not drawn)	-2.7	45.6*	-1.6	-16.0	-20.2	66.5*	26.3*
CC(C)Cn1c(N)c(C(=O)COC(=O)c2cc(-c3ccco3)nc3ccccc23)c(=O)n(C)c1=O	0.5	41.2*	53.5*	4.0	16.0	38.7*	19.9*
O=C(O)c1cccc(NS(=O)(=O)c2ccc(-c3ccc(S(=O)(=O)Nc4cccc(C(=O)O)c4)cc3)cc2)c1	-1.0	43.4*	4.8	29.0	-0.8	16.8	1.1
Cc1ccc(F)c(S(=O)(=O)NC(=O)C2(C)CCN2C(=O)CC(c2ccccc2)c2ccccc2)c1 (stereo not drawn)	3.0	49.1*	/	-19.6	/	42.5*	11.9*
CC(C)(C)OC(=O)C[C@@H]1C/C=C\C[C@H](CC(=O)N(CCO)Cc2ccccc2)C(=O)NC[C@@H](c2ccccc2)OC1=O	7.2	-7.0	/	12.2	/	/	/
CC(C)CNC(=O)OCc1cn(Cc2cccc(C(F)(F)F)c2)nn1	/	-1.1	/	/	/	/	/
CCOC(=O)[C@]12CCC=C1N(Cc1cccc3ccccc13)C(=O)[C@H](CC(=O)NCc1cccc3ccccc13)C2	6.0	12.2	/	-5.5	/	/	/
NC(=O)c1c(NC(=O)COC(=O)c2ccc(O)c(Cl)c2)sc2c1CCCC2	-2.0	39.2*	/	-20.9	/	42.5*	15.4*
CC1=NN(C(N)=S)C(=O)C1N=Nc1ccccc1C (stereo not drawn)	3.1	9.1	-10.6	-9.9	1.4	/	/
COc1cc(-c2ccc(Nc3ccccc3C(=O)O)c(OC)c2)ccc1Nc1ccccc1C(=O)O	0.2	93.3*	/	-0.1	-49.1	86.5*	58.6*
O=c1cc(-c2ccccc2Cl)oc2ccc([N+](=O)[O-])c(O)c12	3.6	0.7	2.1	-8.1	4.8	/	/
O=C(CCCN1C(=O)S/C(=C\C=C\c2ccccc2)C1=O)Nc1ccc(O)cc1	9.1	8.6	12.7	35.0	5.8	/	/
CCCc1cc(=O)[nH]c(SCC(=O)Nc2ccc(OC)c(S(=O)(=O)N3CCCCC3)c2)n1	3.4	23.9	/	1.3	/	/	/
COc1cc(C(=O)Nc2scc(-c3ccc(C)cc3)c2C(=O)O)cc(OC)c1OC	6.9	49.7*	5.9	31.3	28.5	75.5*	39.3*
NCc1csc(NC(=O)Nc2cccc(Cl)c2)n1	12.0	34.8*	/	-14.6	/	9.5	8.4*
CCc1ccc([C@H]2C(C(=O)O)=C[C@@H](CC3CCCC3)N2S(=O)(=O)c2ccc(C)cc2)cc1	-2.0	75.9*	/	-3.3	/	62.2*	25.9*
CC1(C(=O)NS(=O)(=O)c2ccc(Cl)cc2)CCN1C(=O)C1(c2ccc(Cl)cc2)CC1 (stereo not drawn)	4.6	45.5*	/	-18.1	/	39.3*	8.7*
Cc1ccc(S(=O)(=O)Nc2ccccc2O)cc1	4.0	1.4	/	-17.3	/	/	/
COC(=O)c1c(NC(=O)c2ccc(C)c(S(=O)(=O)Nc3ccccc3C)c2)sc2c1CCCC2	1.0	0.8	0.1	-22.0	6.1	/	/
COc1ccc(CCN2C(=O)CN=C2Nc2ccc(F)cc2)cc1OC	4.7	-5.0	-4.3	0.2	-4.9	/	/
COc1ccccc1N(Cc1ccccc1)S(=O)(=O)c1cc(C(=O)O)ccc1Cl	0.4	65.0*	-2.5	15.0	23.4	46.9*	12.6*
CCCn1c(N)c(N2CCCCC2)c(=O)n(CC(=O)Nc2ccc(OC(F)(F)F)cc2)c1=O	9.0	37.4*	-3.3	7.7	10.5	1.9	0.3
NS(=O)(=O)c1ccc(Nc2nc(-c3ccc4ccccc4c3)cs2)cc1	0.4	52.2*	3.9	2.4	-8.6	36.3*	19.9*
CCCN1CCCCC(NC(=O)c2cccs2)C1=O (stereo not drawn)	-0.1	0.5	/	6.9	/	/	/
Clc1cccc(Cc2c(-c3cccc(Br)c3)nc3ccc(Cl)cn23)c1	-1.7	44.7*	/	5.5	/	25.6	9.9*
SMILES	TAAR1 ag	rCAG binder	core dimer inh	TAAR1 antag	NS3 helicase inh	rCAG bind conf	DNA CAG counter
CN1C(=O)[C@@](O)(c2cccn2C)c2cc(Cl)ccc21	/	-0.1	/	/	/	/	/
CSc1ccc(Oc2cccc3c2S(=O)(=O)N(C2CC2)C[C@@H](COCc2ccccc2)O3)cc1C	2.8	8.1	/	-9.1	/	/	/
CC1(C(=O)NS(=O)(=O)c2ccc(F)cc2F)CCN1C(=O)CC(c1ccccc1)c1ccccc1 (stereo not drawn)	2.8	38.5*	/	1.8	/	32.6	5.8*
Cc1cccc(NC(=O)CN2C(=O)S/C(=C\c3cccn3-c3cccc(C(=O)O)c3)C2=O)c1	-2.3	83.7*	18.6	-17.7	23.4	80.7*	48.7*
Cc1ccc(Oc2cnc3ccccc3n2)cc1	23.9	-1.5	-7.4	-9.1	1.7	/	/
O=C(O)c1cccc(N/N=C/c2ccc(OC(F)(F)F)cc2)c1	3.8	8.0	-6.0	9.3	-12.5	/	/
O=S1(=O)c2c(cccc2N2CCSCC2)Oc2ccccc2CN1Cc1cn(Cc2ccc(Cl)cc2)nn1	/	4.4	/	/	/	/	/
CCOC(=O)c1ccc(NC(=O)CC2S/C(=N/N=C/c3c[nH]c4ccccc34)NC2=O)cc1 (stereo not drawn)	1.3	78.2*	1.1	-3.6	-17.1	84.7*	47.5*
CC[C@@H]1C=C(C(=O)O)[C@H](c2cccc(C)c2)N1S(=O)(=O)c1ccc(C)cc1	2.7	7.0	/	-7.9	/	/	/
Cc1cccc2c1c1ccc3c(c1n2C)C(=O)C=CC3=O	2.4	39.5*	/	-14.2	25.9	19.8	12.6*
O=[N+]([O-])c1c(NCCCO)cc(SCc2ccco2)c2nonc12	1.4	47.3*	9.8	1.6	24.6	6.0	2.1
O=C(Nc1ccccc1C(=O)O)c1cc(S(=O)(=O)N2CCOCC2)c(Br)s1	3.2	46.5*	-3.6	-27.2	-1.3	66.5*	36.1*
Nc1ccccc1Sc1ccc(C(=O)c2ccccc2C(=O)O)cc1[N+](=O)[O-]	-0.9	63.7*	0.2	-28.1	19.9	48.1*	15.2*
NS(=O)(=O)c1ccc(Nc2nc(-c3cccc([N+](=O)[O-])c3)cs2)cc1	7.2	35.7*	1.2	54.5*	0.3	22.6	17.0*
O=C(c1cc2c(s1)CCCC2)N1CCN(Cc2ccc3c(c2)OCO3)CC1	2.3	-4.1	10.9	-21.1	-24.3	/	/
O=S(=O)(Nc1ccc(Cl)cc1NS(=O)(=O)c1ccccc1)c1ccccc1	3.6	80.5*	/	30.8	/	72.8*	37.7*
COC(=O)c1c(C(=O)OC)c2ccccn2c1C(=O)c1ccc([N+](=O)[O-])cc1	5.5	10.6	24.6	2.0	-0.7	/	/
Cc1cccc(C)c1-n1cccc1/C=C1\SC(=S)N(c2cccc(C(=O)O)c2)C1=O	0.4	83.5*	6.9	9.6	1.8	77.9*	41.0*
